Data taken from ChEMBL document CHEMBL4257503, “N-Acetyl-3-aminopyrazoles block the non-canonical NF-kB cascade by selectively inhibiting NIK” (Medchemcomm, 2018).

Columns and labels:
[1] = biological target: T1, Inhibitor of nuclear factor kappa-B kinase subunit alpha (Homo sapiens, UniProt O15111); assay: Inhibition of recombinant full length human His-tagged IKKalpha expressed in baculovirus expression system using ERLLDDRHDSGLDSMKDEE peptide as substrate measured after 60 mins by ADP-Glo kinase assay
T1 sequence (O15111 whole entry): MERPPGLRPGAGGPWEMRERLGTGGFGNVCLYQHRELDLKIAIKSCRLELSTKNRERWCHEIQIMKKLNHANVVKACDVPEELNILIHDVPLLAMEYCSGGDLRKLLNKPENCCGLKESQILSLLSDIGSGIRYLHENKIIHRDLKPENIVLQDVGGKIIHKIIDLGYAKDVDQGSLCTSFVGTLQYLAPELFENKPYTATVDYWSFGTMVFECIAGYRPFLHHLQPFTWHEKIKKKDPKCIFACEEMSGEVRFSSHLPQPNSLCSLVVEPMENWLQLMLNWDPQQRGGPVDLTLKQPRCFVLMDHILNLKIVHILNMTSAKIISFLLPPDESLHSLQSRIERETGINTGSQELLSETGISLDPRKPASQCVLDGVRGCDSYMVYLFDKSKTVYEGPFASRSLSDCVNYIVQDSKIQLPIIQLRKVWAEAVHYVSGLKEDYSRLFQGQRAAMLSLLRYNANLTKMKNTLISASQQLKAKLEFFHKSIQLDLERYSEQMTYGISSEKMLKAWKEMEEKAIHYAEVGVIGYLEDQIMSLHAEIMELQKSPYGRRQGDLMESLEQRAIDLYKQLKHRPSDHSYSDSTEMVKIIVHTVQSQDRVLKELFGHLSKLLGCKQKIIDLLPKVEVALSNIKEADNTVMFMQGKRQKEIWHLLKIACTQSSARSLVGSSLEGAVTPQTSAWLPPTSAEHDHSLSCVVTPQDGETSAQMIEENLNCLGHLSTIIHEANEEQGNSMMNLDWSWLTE
Outline: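 Recombinant human IKKα, peptide substrate 100 µM, enzyme 8 ng/µL, ATP 1 µM in Tris-HCl pH 7.5 buffer with MgCl2, MnCl2, DTT, Na3VO4, BSA; 25°C, 60 min; ADP-Glo luminescence. Ten concentrations 0.005–100 µM; IC50 by nonlinear regression; means ± SD of three independent experiments.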

[2] = biological target: T2, Inhibitor of nuclear factor kappa-B kinase subunit epsilon (Homo sapiens, UniProt Q14164); assay: Inhibition of recombinant human full-length N-terminal GST-fused/His6-tagged IKKepsilon (M1 to V716 residues) expressed in Sf9 insect cells using ERLLDDRHDSGLDSMKDEE peptide as substrate measured after 60 mins by ADP-Glo kinase assay
T2 sequence (Q14164 whole entry): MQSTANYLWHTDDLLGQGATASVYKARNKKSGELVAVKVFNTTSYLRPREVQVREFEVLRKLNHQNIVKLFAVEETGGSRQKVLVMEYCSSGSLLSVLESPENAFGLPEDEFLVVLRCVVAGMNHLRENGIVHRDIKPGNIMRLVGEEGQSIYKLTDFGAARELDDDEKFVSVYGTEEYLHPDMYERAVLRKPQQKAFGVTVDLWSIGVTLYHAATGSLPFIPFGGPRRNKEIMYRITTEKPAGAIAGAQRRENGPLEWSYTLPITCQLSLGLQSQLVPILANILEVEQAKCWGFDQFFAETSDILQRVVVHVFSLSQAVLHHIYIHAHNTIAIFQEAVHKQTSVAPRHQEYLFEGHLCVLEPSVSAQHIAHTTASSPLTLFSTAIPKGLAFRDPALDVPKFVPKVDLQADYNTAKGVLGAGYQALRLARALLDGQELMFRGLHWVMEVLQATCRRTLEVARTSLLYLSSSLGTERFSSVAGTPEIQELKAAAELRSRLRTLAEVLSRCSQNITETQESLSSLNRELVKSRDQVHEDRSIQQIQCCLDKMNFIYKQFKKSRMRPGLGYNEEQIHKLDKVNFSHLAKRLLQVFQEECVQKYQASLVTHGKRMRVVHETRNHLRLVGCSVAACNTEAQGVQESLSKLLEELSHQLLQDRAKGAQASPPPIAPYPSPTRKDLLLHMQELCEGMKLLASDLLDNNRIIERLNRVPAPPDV

[3] = biological target: Mitogen-activated protein kinase kinase kinase 14 (Homo sapiens, UniProt Q99558); assay: Inhibition of recombinant human full-length N-terminal GST-fused/His6-tagged NIK (M1 to P947 residues) expressed in Sf9 insect cells using AKDVDQGSLCTSFVGTLQY peptide as substrate measured after 60 mins by ADP-Glo kinase assay
Chain of Mitogen-activated protein kinase kinase kinase 14 (Q99558 whole entry, the tested form may be a part): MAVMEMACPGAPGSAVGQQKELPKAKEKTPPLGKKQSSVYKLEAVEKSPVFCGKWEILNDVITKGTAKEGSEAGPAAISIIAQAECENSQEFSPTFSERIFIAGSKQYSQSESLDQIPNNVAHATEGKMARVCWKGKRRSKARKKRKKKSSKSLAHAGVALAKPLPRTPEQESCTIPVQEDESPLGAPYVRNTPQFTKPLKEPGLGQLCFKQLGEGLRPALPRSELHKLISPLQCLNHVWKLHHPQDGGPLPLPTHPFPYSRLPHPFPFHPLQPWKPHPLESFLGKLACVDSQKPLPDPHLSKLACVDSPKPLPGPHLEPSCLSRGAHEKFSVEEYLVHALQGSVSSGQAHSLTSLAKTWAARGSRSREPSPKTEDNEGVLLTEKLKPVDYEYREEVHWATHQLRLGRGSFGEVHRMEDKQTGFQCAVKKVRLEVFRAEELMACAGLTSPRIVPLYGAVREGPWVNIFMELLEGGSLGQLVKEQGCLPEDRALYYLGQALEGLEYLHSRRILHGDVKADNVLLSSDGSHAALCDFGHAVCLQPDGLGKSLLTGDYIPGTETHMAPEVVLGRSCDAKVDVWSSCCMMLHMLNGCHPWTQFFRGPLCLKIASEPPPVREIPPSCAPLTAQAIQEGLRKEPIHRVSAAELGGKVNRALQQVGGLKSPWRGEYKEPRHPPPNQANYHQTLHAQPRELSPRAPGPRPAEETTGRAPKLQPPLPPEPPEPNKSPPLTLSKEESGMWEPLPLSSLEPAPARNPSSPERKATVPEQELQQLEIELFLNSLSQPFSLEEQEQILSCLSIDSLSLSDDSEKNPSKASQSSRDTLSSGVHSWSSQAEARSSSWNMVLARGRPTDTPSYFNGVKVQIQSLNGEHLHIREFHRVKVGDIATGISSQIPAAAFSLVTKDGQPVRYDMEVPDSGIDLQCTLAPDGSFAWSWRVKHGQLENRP

[4] = biological target: T3, Inhibitor of nuclear factor kappa-B kinase subunit beta (Homo sapiens, UniProt O14920); assay: Inhibition of recombinant human full-length N-terminal GST-fused/His6-tagged IKKbeta (M1 to S756 residues) expressed in Sf9 insect cells using ERLLDDRHDSGLDSMKDEE peptide as substrate measured after 60 mins by ADP-Glo kinase assay
T3 sequence (O14920 whole entry): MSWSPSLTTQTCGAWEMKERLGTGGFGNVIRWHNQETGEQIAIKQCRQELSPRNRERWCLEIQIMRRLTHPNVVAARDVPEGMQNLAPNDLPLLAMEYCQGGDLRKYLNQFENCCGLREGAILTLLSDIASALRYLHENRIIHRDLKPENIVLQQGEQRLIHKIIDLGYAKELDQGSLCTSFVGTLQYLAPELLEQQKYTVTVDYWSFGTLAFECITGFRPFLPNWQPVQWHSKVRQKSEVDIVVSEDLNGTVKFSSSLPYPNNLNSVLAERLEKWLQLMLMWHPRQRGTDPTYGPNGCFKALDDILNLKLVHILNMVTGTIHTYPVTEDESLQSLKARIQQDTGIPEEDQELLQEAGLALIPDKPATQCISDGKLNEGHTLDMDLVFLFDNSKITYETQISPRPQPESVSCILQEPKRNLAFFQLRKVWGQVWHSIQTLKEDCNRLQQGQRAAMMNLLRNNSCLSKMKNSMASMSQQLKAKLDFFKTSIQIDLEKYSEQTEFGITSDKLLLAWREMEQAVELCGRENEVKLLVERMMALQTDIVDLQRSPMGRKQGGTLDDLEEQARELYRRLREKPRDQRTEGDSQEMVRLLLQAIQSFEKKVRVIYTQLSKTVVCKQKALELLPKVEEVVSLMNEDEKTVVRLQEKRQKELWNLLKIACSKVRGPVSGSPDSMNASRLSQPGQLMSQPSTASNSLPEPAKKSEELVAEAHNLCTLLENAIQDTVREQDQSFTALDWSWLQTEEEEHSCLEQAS

| Structure (SMILES) | IC50 [1] [µM] | IC50 [2] [µM] | IC50 [3] [µM] | IC50 [4] [µM] |
| --- | --- | --- | --- | --- |
| Cc1nn(C(=O)c2ccncc2)c(N)c1-c1ccc(Cl)c(Cl)c1 | > 100 | > 100 | 58.2 | > 100 |
| Cc1c(-c2ccc(Cl)c(Cl)c2)c(N)nn1C(=O)C1CCC1 | > 100 | > 100 | > 100 | > 100 |
| CCc1nn(C(C)=O)c(N)c1-c1ccc(Cl)c(Cl)c1 | > 100 | > 100 | > 100 | > 100 |
| CC(=O)n1nc(C)c(Br)c1N | > 100 | 22.9 | > 100 | 13.6 |
| Cc1c(N)n[nH]c1-c1ccc(Cl)c(Cl)c1 | > 100 | > 100 | > 100 | 75.7 |
| Cc1n[nH]c(N)c1-c1ccccc1 | > 100 | > 100 | > 100 | > 100 |
| Cc1[nH]nc(N)c1-c1cccc(OC(F)(F)F)c1 | > 100 | > 100 | > 100 | > 100 |
| Cc1nn(C(=O)C2CC2)c(N)c1-c1ccc(Cl)cc1 | > 100 | > 100 | > 100 | > 100 |
| Cc1[nH]nc(N)c1-c1ccc(OCc2ccccc2)cc1 | > 100 | 15.4 | > 100 | > 100 |
| CCCC(=O)n1nc(C)c(-c2ccc(Cl)c(Cl)c2)c1N | > 100 | > 100 | > 100 | > 100 |
| CC(=O)n1nc(C)c(-c2ccc(Cl)cc2)c1N | > 100 | > 100 | > 100 | > 100 |
| Cc1[nH]nc(N)c1-c1cccc(Br)c1 | > 100 | > 100 | > 100 | 88 |
| Cc1[nH]nc(N)c1-c1cccc(C(F)(F)F)c1 | > 100 | > 100 | > 100 | 22.4 |
| Cc1ccc(-c2c(N)n[nH]c2C)cc1 | > 100 | > 100 | > 100 | > 100 |
| CC(=O)n1nc(C)c(-c2cccc(C(F)(F)F)c2)c1N | > 100 | > 100 | > 100 | > 100 |
| Cc1nn(C)c(N)c1-c1ccc(Cl)c(Cl)c1 | > 100 | > 100 | > 100 | > 100 |
| Cc1nn(C(=O)c2cccnc2)c(N)c1-c1ccc(Cl)c(Cl)c1 | > 100 | > 100 | > 100 | > 100 |
| Cc1c(-c2ccc(Cl)c(Cl)c2)c(N)nn1C(=O)c1cccnc1 | > 100 | > 100 | > 100 | > 100 |
| Cc1[nH]nc(N)c1-c1cccc(Cl)c1 | > 100 | 93.4 | > 100 | > 100 |

Next, values leading:

| IC50 [1] [µM] | IC50 [2] [µM] | IC50 [3] [µM] | IC50 [4] [µM] | Structure (SMILES) |
| --- | --- | --- | --- | --- |
| > 100 | > 100 | > 100 | > 100 | Cc1nn(C(=O)OC(C)(C)C)c(N)c1-c1ccc(Cl)c(Cl)c1 |
| > 100 | > 100 | > 100 | > 100 | Cc1c(-c2ccc(Cl)c(Cl)c2)c(N)nn1C |
| > 100 | > 100 | > 100 | > 100 | Cc1cccc(-c2c(N)n[nH]c2C)c1 |
| > 100 | > 100 | 12.5 | 47.7 | CC(=O)n1nc(N)c(Br)c1C |
| > 100 | > 100 | > 100 | 50.9 | Cc1[nH]nc(N)c1-c1ccc(Cl)c(Cl)c1 |
| > 100 | > 100 | > 100 | 42.8 | Cc1[nH]nc(N)c1-c1ccc2ccccc2c1 |
| > 100 | > 100 | > 100 | 22.9 | Cc1[nH]nc(N)c1-c1cc(C(F)(F)F)cc(C(F)(F)F)c1 |
| > 100 | > 100 | > 100 | > 100 | CC(=O)n1nc(C)c(-c2cccc(Cl)c2)c1N |
| > 100 | > 100 | > 100 | > 100 | Cc1[nH]nc(N)c1-c1ccc2c(c1)OCO2 |
| > 100 | > 100 | > 100 | > 100 | Cc1ccc(-c2c(N)n[nH]c2C)cc1C |
| > 100 | > 100 | > 100 | > 100 | CCNC(=O)n1nc(C)c(-c2ccc(Cl)c(Cl)c2)c1N |
| > 100 | > 100 | 39.6 | > 100 | CC(=O)n1nc(C)c(-c2ccc(C)c(C)c2)c1N |
| > 100 | > 100 | > 100 | > 100 | CC(=O)n1nc(N)c(-c2ccc(Cl)c(Cl)c2)c1C |
| > 100 | > 100 | > 100 | > 100 | Cc1[nH]nc(NC(=O)c2ccccn2)c1-c1ccc(Cl)c(Cl)c1 |
| > 100 | > 100 | 41 | > 100 | Cc1nn(C(=O)C2CCCC2)c(N)c1-c1ccc(Cl)c(Cl)c1 |
| 89.7 | > 100 | > 100 | 60.1 | Cc1[nH]nc(N)c1-c1ccc(Br)cc1 |
| 34.9 | > 100 | > 100 | > 100 | Cc1[nH]nc(NC(=O)C(F)(F)F)c1-c1ccc(Cl)c(Cl)c1 |
